# Compound activity from PubChem.
# Compounds with a hit are over-represented: about 3.3% of the library has one in this group of screens.
# SIAE inh = inhibitors of human sialic acid acetylesterase SIAE. Q9HAT2. SIAE FP-Rh probe binding, fluorescence polarization. inhibition, % at 9.66 µM. hit rate 0.69% among 370,000. AID 1053197;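 active = inhibition above a cutoff: mean of compounds within the control limits plus 3 SD of those, cut at about 17% in these data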;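 note: 0% = plate median of compound wells and 100% = probe without SIAE protein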
# MBD2 DNA inh = blocks human MBD2 binding to methylated DNA. Q9UBB5. hit rate 0.31% among 370,000. TR-FRET, MBD2 binding to methylated oligonucleotide. inhibition, % at 4.4 µM; in the data active = inhibition above about 13%
# UHRF1 MBD2 ctr = human UHRF1 methylated DNA binding inhibitors; Q96T88; UHRF1 binding to methylated oligo, TR-FRET; inhibition, % at 4.4 µM; hit rate 0.75% among 370,000; AID 687016; in the data active = inhibition above about 21%;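 note: UHRF1 SRA domain binding a hemimethylated CpG hairpin DNA probe; 0% = median of test compound wells and 100% = reference inhibitor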
# PRMT1 FP inh = PRMT1 (human) inhibition, primary screen | Q99873 | recombinant PRMT1, activity-based probe fluorescence polarization | inhibition, % at 2.79 µM | hit rate 1.3% among 370,000 | AID 652257;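 active = inhibition above about 21% made by adding two undisclosed values, limit read from the data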
# Target sequence (Q99873 whole entry, looked up): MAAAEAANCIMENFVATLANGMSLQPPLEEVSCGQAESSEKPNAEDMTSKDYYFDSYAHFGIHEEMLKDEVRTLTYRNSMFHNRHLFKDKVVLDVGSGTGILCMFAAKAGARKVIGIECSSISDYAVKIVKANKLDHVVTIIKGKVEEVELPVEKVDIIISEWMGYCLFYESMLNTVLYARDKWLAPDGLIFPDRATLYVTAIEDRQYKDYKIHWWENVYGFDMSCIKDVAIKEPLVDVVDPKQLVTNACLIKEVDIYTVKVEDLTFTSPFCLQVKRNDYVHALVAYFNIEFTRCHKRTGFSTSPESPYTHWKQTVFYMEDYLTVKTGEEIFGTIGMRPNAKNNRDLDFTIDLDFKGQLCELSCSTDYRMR
# LEDGF integ inh = blocks HIV-1 LEDGF/p75-dependent DNA integration. hit rate 0.64% among 370,000. TR-FRET IN-LEDGF/p75 DNA integration, Eu/Cy5. inhibition, % at 3.7 µM;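 active = inhibition above the screen-wide mean plus 3 SD, cut at about 13% in these data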;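 note: signal is the Cy5 over europium emission ratio at 671 and 618 nm; 0% = plate median of compound wells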
# TDP2 absorb = TDP2 (human) inhibition, absorbance primary screen; inhibition, % at 12.8 µM; O95551; AID 720702; recombinant TDP2, T5PNP hydrolysis, p-nitrophenol absorbance 415 nm; hit rate 0.34% among 370,000;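 active = inhibition above the mean of all tested compounds plus 3 SD, set per campaign, cut at about 25% in these data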;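 note: 0% = DMSO with enzyme and 100% = buffer with substrate but no TDP2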
#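 Test system: human TDP2 enzyme; Input: 120 nM TDP2 per well; Buffer or medium: Mg2+-containing Tris-HCl buffer, pH 7.5; Reagent: 5 mM T5PNP; Dosing: 12.8 µM single point, 1% DMSO; Incubation: reaction 2 h, 37 °C; Detection: p-Nitrophenol epi absorbance; Read-out: % inhibition relative to enzyme-containing and enzyme-free wells; Replicates: single well per compound.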
# IN multimer up = counter-screen for LEDGF/p75 integration inhibitors: HIV-1 integrase multimerization activators; hit rate 17% among 2,000; AID 1053131; TR-FRET HIV-1 integrase multimerization, biochemical; activation, % at 7.7 µM; shares compounds with LEDGF integ inh; in the data active = activation above about 8.9%
# TR-FRET interf = TR-FRET optical interference, LEDGF/p75 integration counter-screen. shares compounds with LEDGF integ inh. TR-FRET optical interference counterscreen, HIV-1 IN multimerization. inhibition, % at 7.7 µM. 2,000 tested, under 10 active. AID 1053135;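 active = inhibition above the mean over all tested compounds plus 3 SD, which no compound reached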;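 note: 0% = integrase with antibodies and DMSO and 100% = antibodies without integrase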
# IN-LEDGF confirm = confirmation of HIV-1 LEDGF/p75-dependent integration inhibitors; shares compounds with LEDGF integ inh; TR-FRET LEDGF/p75-dependent HIV-1 integration, biochemical; inhibition, % at 3.7 µM; hit rate 36% among 2,000; in the data active = inhibition above about 14%
# * hit, by the source's call; . = not tested or not shown.
SMILES,SIAE inh,MBD2 DNA inh,UHRF1 MBD2 ctr,PRMT1 FP inh,LEDGF integ inh,TDP2 absorb,IN multimer up,TR-FRET interf,IN-LEDGF confirm
O=C(NC(=S)NC1CCS(=O)(=O)C1)c1ccccc1 (stereo not drawn),-1,-3,0,-2,-1,10,.,.,.
O=c1c(Br)ccc(Br)cc1Br,4,4,-1,62*,15*,4,2,-8,30*
NC(=O)C1CCN(c2ncc(Br)cn2)CC1,1,-2,2,3,0,-3,.,.,.
O=C(Nc1ccc2ccccc2c1)c1cn(-c2ccccc2)nc1-c1cccs1,-108,-3,-1,-4,1,3,.,.,.
O=C(Nc1ccc2c(c1)OCO2)OC1CCC12CCC(c1ccccc1)CC2 (stereo not drawn),-14,7,3,1,1,-2,.,.,.
Nc1cc2sc(-c3ccc(C(=O)O)cc3)nc2cc1Cl,-20,-3,-4,3,-1,6,.,.,.
CCN1C(=O)CC(N2CCC(C(=O)OC)CC2)C1=O (stereo not drawn),0,6,-1,-2,2,2,.,.,.
Cc1ccc(CNC(=O)c2cc3c(=O)n4ccccc4nc3n(Cc3ccco3)c2=N)cc1,-9,-5,-4,5,16*,-9,9.2*,-33,21*
O=C1C2C3C=CC(C3)C2C(=O)N1c1ccccc1OS(=O)(=O)c1ccccc1 (stereo not drawn),8,2,14,2,21*,3,0,1,-3
CCCC(=O)Nc1ccc2oc(=O)ccc2c1,-5,2,1,-2,35*,-1,-1,4,0
CCOc1ccc(C(=O)C[n+]2ccccc2C)cc1,0,-3,2,2,14*,4,0,1,-3
N#Cc1c(SCC(=O)Nc2cccc(F)c2)sc2c(O)cc(=O)[nH]c12,-5,9,30*,20,17*,-3,7,-38,5
COC(=O)CSc1nnnn1-c1cccc2ccccc12,3,3,-1,-2,23*,23,-1,5,2
CC1C(=O)N(Cc2cn(Cc3ccco3)nn2)CCS(=O)(=O)N1Cc1ccc(-c2cccnc2)cc1 (stereo not drawn),1,10,3,16,17*,-7,5,-24,13
CCc1csc(N2[C@H](CN(CCOC)S(=O)(=O)c3ccccc3[N+](=O)[O-])[C@H](c3ccccc3)[C@@H]2CO)n1,2,4,3,2,-3,5,.,.,.
Cc1ccc(CN2C(=O)N/C(=C\c3ccc(N4CCOCC4)cc3)C2=O)cc1,10,-7,-5,-3,2,-7,.,.,.
Cc1nn(-c2ccccc2)nc1C(=O)Nc1ccccc1C(=O)NCC1CC1,0,-5,2,4,0,11,.,.,.
Cc1cc(C)n2nc(SCC(=O)NC(=O)c3ccccc3)nc2n1,0,1,-2,2,-5,-4,.,.,.
CCN1CCN(C(=O)/C=C/c2ccc(C)o2)CC1,2,-3,0,2,-1,8,.,.,.
CCOC(=O)NNC1CC(=O)N(c2ccccc2)C1=O (stereo not drawn),0,3,0,-4,18*,4,1,-5,2
CN1CCCN(C(=O)CN2C(=O)CC(C)(C)S(=O)(=O)c3ccccc32)CC1,4,-6,-1,2,-1,10,.,.,.
C=CCNC(=O)CN(C(=O)Cc1ccc(Cl)cc1)c1cccc(Br)c1,-7,-2,-2,-3,4,-2,.,.,.
CCCCCc1ccc(NC(=O)OCCN2C(=O)CCC23CCC(c2ccccc2)CC3)cc1 (stereo not drawn),0,1,1,2,5,-2,.,.,.
CC(=O)N1CCN(c2ccc(NCc3cccc(C)c3)cc2)CC1,7,0,-3,2,14*,21,3,-17,-2
COc1cccc(CN2CCNC(=O)C2CC(=O)NCc2cn3cccc(C)c3n2)c1OC (stereo not drawn),0,-5,-4,-2,1,-1,.,.,.
SMILES,SIAE inh,MBD2 DNA inh,UHRF1 MBD2 ctr,PRMT1 FP inh,LEDGF integ inh,TDP2 absorb,IN multimer up,TR-FRET interf,IN-LEDGF confirm
O=C(CCCn1c(=O)c2ccccc2n(Cc2cccc(F)c2)c1=O)NC1CCN(Cc2ccccc2)CC1,-5,-3,0,-5,0,6,.,.,.
CCc1cc(=O)oc2cc(C)c(CN3CCCC(C)C3)c(O)c12 (stereo not drawn),0,12,27*,8,19*,0,1,-4,20*
O=C(Cc1ccc(Br)cc1)NNC(=O)c1cccs1,7,3,-2,-2,14*,4,0,0,0
Oc1ccc(C=Nc2cccc3ncccc23)c(O)c1,6,-10,-3,5,16*,9,17*,-60,22*
CCOC(=O)N1CCN(C(=O)C[C@H]2C[C@@]3(C(=O)OC)C(=C[C@H](COCc4ccccc4)O[C@@H]3C)N(CCc3ccc(OC)c(OC)c3)C2=O)CC1,-2,1,0,-1,0,8,.,.,.
CC1CCN(C(=O)COC(=O)c2ccc(Br)o2)CC1,-3,2,9,2,22*,8,1,-4,-4
O=C(O)c1cn(-c2ccccc2)nc1-c1ccncc1,-4,7,5,4,4,-2,.,.,.
O=S1(=O)c2ccc(N3CCSCC3)cc2Oc2ccccc2CN1Cc1cn(Cc2cccc(F)c2)nn1,-7,3,2,0,-4,3,.,.,.
Oc1ccc(/C=N/N=C/c2ccc(O)c(O)c2)cc1O,1,2,0,13,75*,-17,32*,-161,90*
O=C1c2cccc(Sc3ccccc3)c2C(=O)c2c(Sc3ccccc3)cccc21,8,10,24*,2,14*,12,3,-11,-7
COc1ccccc1CNC(=O)N1CCC(c2nc3ccc(Cl)cc3[nH]2)CC1,1,-5,1,-2,-1,-7,.,.,.
Cn1c(SCC(=O)N2CCOCC2)nnc1-c1cnccn1,-1,1,1,-2,20*,8,0,0,4
O=c1[nH]c(SCc2n[nH]c(=S)n2-c2ccccc2)nc2ccccc12,-7,-1,3,3,0,-4,.,.,.
